The results in this text go back to ChEMBL document CHEMBL1151932, “Antiviral effect of ribonuclease conjugated oligodeoxynucleotides targeting the IRES RNA of the hepatitis C virus” (Bioorg Med Chem Lett, 2009).

Data set [1] concerns Hepatitis C virus. Description: Antiviral activity against HCV infected in human Huh7.5.1 cells at 1000 nM treated through lipofection after 17 hrs of infection by luciferase assay. The format is functional, Hepacivirus hominis, Huh-7. A digest of the protocol:
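Huh7.5.1 cells first infected with HCVcc; after 17 h, ODNs transfected by lipid reagent at 10–1000 nM. Triplicate runs; signal normalised to cell number by WST-1 and expressed as percent of non-specific scrambled ODN control.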

Data set [2] deals with Hepatitis C virus. As to the kind of experiment: Antiviral activity against HCV infected in human Huh7.5.1 cells assessed as reduction in viral replication treated through microporation 17 hrs prior to infection for 4 hrs measured after 20 hrs by luciferase assay relative to control. More on the design: scale not given: the % may be the effect or the level left. It counts as functional, Hepacivirus hominis, Huh-7. A digest of the protocol:
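Huh7.5.1 cells electroporated (microporation) with ODNs at 10–1000 nM, then infected with HCVcc; replication read 20 h after infection. Triplicate runs; signal normalised to cell number by WST-1 and expressed as percent of scrambled-sequence non-specific ODN control.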

The test system of data set [3] is Hepatitis C virus. As to the kind of experiment: Antiviral activity against HCV infected in human Huh7.5.1 cells assessed as reduction in viral replication treated through microporation 17 hrs prior to infection for 4 hrs measured after 20 hrs by luciferase assay. It counts as functional, organism-based. The conditions noted are these: Hepacivirus hominis; Huh-7. The gist of the method:
(§1)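 Huh7.5.1 cells were microporated with oligodeoxynucleotide (10–1000 nM) and infected with reporter HCVcc (FL-J6/JFH-5/C19Rluc2AUbi construct) about 17 h later. Viral replication was read 20 h after infection, normalized to cell number by WST-1, and expressed as % of a scrambled-sequence non-specific ODN control. Triplicate.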

Data set [4] deals with Hepatitis C virus. As to the kind of experiment: Cytotoxicity against HCV infected in human Huh7.5.1 cells treated through microporation for 17 hrs prior to 4 hr infection period measured after 20 hrs postinfection by luciferase assay. The format is organism-based. The note with it: hepacivirus hominis, huh-7, 20 h.
The subject of data set [5] is Hepatitis C virus. Description: Cytotoxicity against HCV infected in human Huh7.5.1 cells treated through microporation for < 17 hrs prior to 4 hrs infection period measured after 20 hrs postinfection by luciferase assay. It counts as organism-based. The conditions noted are these: hepacivirus hominis, huh-7, 20 h.
In data set [6] the test system is Hepatitis C virus. As to the kind of experiment: Antiviral activity against HCV infected in human Huh7.5.1 cells at 100 nM treated through lipofection after 17 hrs of infection by luciferase assay. It counts as functional, organism-based. The note with it: Hepacivirus hominis, Huh-7. A digest of the protocol: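 Huh7.5.1 cells were infected with reporter HCVcc (FL-J6/JFH-5/C19Rluc2AUbi construct) without trypsinization. After 17 h, cells were transfected with oligodeoxynucleotide using a lipid reagent (10–1000 nM tested). Replication signal was normalized to cell number by WST-1 and expressed as % of a scrambled-sequence non-specific ODN control. Triplicate.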

Data set [7] has as its system Hepatitis C virus. Description: Antiviral activity against HCV infected in human Huh7.5.1 cells assessed as reduction in viral replication at 1000 nM treated through microporation 17 hrs prior to infection for 4 hrs measured after 20 hrs by luciferase assay. It counts as functional, organism-based. The conditions noted are these: Hepacivirus hominis, Huh-7. The gist of the method: as §1

Data set [8] concerns Hepatitis C virus. Description: Antiviral activity against HCV infected in human Huh7.5.1 cells assessed as reduction in viral replication at 100 nM treated through microporation 17 hrs prior to infection for 4 hrs measured after 20 hrs by luciferase assay. It counts as functional, organism-based. The conditions noted are these: Hepacivirus hominis, Huh-7. The gist of the method: as §1

Activity calls are given as the source filed them. No cut-off for these calls is given here.

As to `Cc1cn([C@@H]2O[C@H](COP(=O)(O)O[C@H]3[C@@H](O)[C@H](n4ccc(N)nc4=O)O[C@@H]3COP(=O)(O)O[C@H]3[C@@H](O)[C@H](n4cnc5c(N)ncnc54)O[C@@H]3COP(=O)(O)O[C@H]3[C@@H](O)[C@H](n4cc(C)c(=O)[nH]c4=O)O[C@@H]3COP(=O)(O)O[C@H]3[C@@H](O)[C@H](n4ccc(N)nc4=O)O[C@@H]3COP(=O)(O)O[C@@H]3[C@@H](COP(=O)(O)O[C@H]4[C@@H](O)[C@H](n5ccc(N)nc5=O)O[C@@H]4COP(=O)(O)O[C@H]4[C@@H](O)[C@H](n5cnc6c(N)ncnc65)O[C@@H]4COP(=O)(O)O[C@H]4[C@@H](O)[C@H](n5cnc6c(N)ncnc65)O[C@@H]4COP(=O)(O)O[C@H]4[C@@H](O)[C@H](n5ccc(N)nc5=O)O[C@@H]4COP(=O)(O)O[C@H]4[C@@H](O)[C@H](n5ccc(N)nc5=O)O[C@@H]4COP(=O)(O)O[C@H]4[C@@H](O)[C@H](n5ccc(N)nc5=O)O[C@@H]4COP(=O)(O)O[C@H]4C[C@H](n5cnc6c(N)ncnc65)O[C@@H]4COP(=O)(O)OCCCNC(=O)CCc4c[nH]cn4)OC(n4cnc5c(N)ncnc54)[C@@H]3O)[C@@H](OP(=O)(O)OC[C@H]3O[C@@H](n4ccc(N)nc4=O)[C@H](O)[C@@H]3OP(=O)(O)OC[C@H]3O[C@@H](n4cnc5c(=O)[nH]c(N)nc54)[C@H](O)[C@@H]3OP(=O)(O)OC[C@H]3O[C@@H](n4cnc5c(=O)[nH]c(N)nc54)[C@H](O)[C@@H]3OP(=O)(O)OC[C@H]3O[C@@H](n4ccc(N)nc4=O)[C@H](O)[C@@H]3OP(=O)(O)O)[C@H]2O)c(=O)[nH]c1=O` (some centres undefined), the Activity was 50% with Hepatitis C virus [1]; 50% in the data set on Hepatitis C virus [2]; “Dose-dependent effect” in the data set on Hepatitis C virus [3]; “Non-toxic” in the data set on Hepatitis C virus [4]; “Toxic” in the data set on Hepatitis C virus [5]. For the same molecule, the outcome with Hepatitis C virus [6] and in the data set on Hepatitis C virus [8] was Active. For the same molecule, in the data set with Hepatitis C virus [7], the result was inactive.
With `Cc1cn([C@@H]2O[C@H](COP(=O)(O)O[C@H]3[C@@H](O)[C@H](n4ccc(N)nc4=O)O[C@@H]3COP(=O)(O)O[C@H]3[C@@H](O)[C@H](n4cnc5c(N)ncnc54)O[C@@H]3COP(=O)(O)O[C@H]3[C@@H](O)[C@H](n4cc(C)c(=O)[nH]c4=O)O[C@@H]3COP(=O)(O)O[C@H]3[C@@H](O)[C@H](n4ccc(N)nc4=O)O[C@@H]3COP(=O)(O)O[C@@H]3[C@@H](COP(=O)(O)O[C@H]4[C@@H](O)[C@H](n5ccc(N)nc5=O)O[C@@H]4COP(=O)(O)O[C@H]4[C@@H](O)[C@H](n5cnc6c(N)ncnc65)O[C@@H]4COP(=O)(O)O[C@H]4[C@@H](O)[C@H](n5cnc6c(N)ncnc65)O[C@@H]4COP(=O)(O)O[C@H]4[C@@H](O)[C@H](n5ccc(N)nc5=O)O[C@@H]4COP(=O)(O)O[C@H]4[C@@H](O)[C@H](n5ccc(N)nc5=O)O[C@@H]4COP(=O)(O)O[C@H]4[C@@H](O)[C@H](n5ccc(N)nc5=O)O[C@@H]4COP(=O)(O)O[C@H]4C[C@H](n5cnc6c(N)ncnc65)O[C@@H]4COP(=O)(O)O)OC(n4cnc5c(N)ncnc54)[C@@H]3O)[C@@H](OP(=O)(O)OC[C@H]3O[C@@H](n4ccc(N)nc4=O)[C@H](O)[C@@H]3OP(=O)(O)OC[C@H]3O[C@@H](n4cnc5c(=O)[nH]c(N)nc54)[C@H](O)[C@@H]3OP(=O)(O)OC[C@H]3O[C@@H](n4cnc5c(=O)[nH]c(N)nc54)[C@H](O)[C@@H]3OP(=O)(O)OC[C@H]3O[C@@H](n4ccc(N)nc4=O)[C@H](O)[C@@H]3OP(=O)(O)O)[C@H]2O)c(=O)[nH]c1=O` (some centres undefined), the Activity was 50% with Hepatitis C virus [1]; 50% in the data set on Hepatitis C virus [2]; “Dose-dependent effect” with Hepatitis C virus [3]; “Non-toxic” in the data set on Hepatitis C virus [4]; “Toxic” in the data set with Hepatitis C virus [5]. In addition, the outcome with Hepatitis C virus [6] and in the data set on Hepatitis C virus [8] was Active.
Turning to `Cc1cn([C@@H]2O[C@H](COP(=O)(O)O[C@H]3[C@@H](O)[C@H](n4ccc(N)nc4=O)O[C@@H]3COP(=O)(O)O[C@H]3[C@@H](O)[C@H](n4ccc(N)nc4=O)O[C@@H]3COP(=O)(O)O[C@H]3[C@@H](O)[C@H](n4ccc(N)nc4=O)O[C@@H]3COP(=O)(O)O[C@H]3[C@@H](O)[C@H](n4cnc5c(N)ncnc54)O[C@@H]3COP(=O)(O)O[C@H]3[C@@H](O)[C@H](n4cnc5c(N)ncnc54)O[C@@H]3COP(=O)(O)O[C@H]3[C@@H](O)[C@H](n4ccc(N)nc4=O)O[C@@H]3CO)[C@@H](OP(=O)(O)OC[C@H]3O[C@@H](n4cnc5c(N)ncnc54)[C@H](O)[C@@H]3OP(=O)(O)OC[C@H]3O[C@@H](n4cnc5c(=O)[nH]c(N)nc54)[C@H](O)[C@@H]3OP(=O)(O)OC[C@H]3O[C@@H](n4cc(C)c(=O)[nH]c4=O)[C@H](O)[C@@H]3OP(=O)(O)OC[C@H]3O[C@@H](n4cc(C)c(=O)[nH]c4=O)[C@H](O)[C@@H]3OP(=O)(O)OC[C@H]3O[C@@H](n4cc(C)c(=O)[nH]c4=O)[C@H](O)[C@@H]3OP(=O)(O)OC[C@H]3O[C@@H](n4cnc5c(=O)[nH]c(N)nc54)[C@H](O)[C@@H]3OP(=O)(O)OC[C@H]3O[C@@H](n4cc(C)c(=O)[nH]c4=O)[C@H](O)[C@@H]3OP(=O)(O)OC[C@H]3O[C@@H](n4ccc(N)nc4=O)[C@H](O)[C@@H]3O[PH](O)(O)OC[C@H]3O[C@@H](n4cnc5c(N)ncnc54)[C@H](O)[C@@H]3OP(=O)(O)OC[C@H]3O[C@@H](n4cnc5c(N)ncnc54)[C@H](O)[C@@H]3OP(=O)(O)O)[C@H]2O)c(=O)[nH]c1=O`, the Activity entry in the data set with Hepatitis C virus [4] was “Non-toxic”.
In the case of `Cc1cn([C@@H]2O[C@H](COP(=O)(O)O[C@H]3[C@@H](O)[C@H](n4ccc(N)nc4=O)O[C@@H]3COP(=O)(O)O[C@H]3[C@@H](O)[C@H](n4cnc5c(N)ncnc54)O[C@@H]3COP(=O)(O)O[C@H]3[C@@H](O)[C@H](n4cc(C)c(=O)[nH]c4=O)O[C@@H]3COP(=O)(O)O[C@H]3[C@@H](O)[C@H](n4ccc(N)nc4=O)O[C@@H]3COP(=O)(O)O[C@H]3[C@@H](O)[C@H](n4cnc5c(N)ncnc54)O[C@@H]3COP(=O)(O)O[C@H]3[C@@H](O)[C@H](n4ccc(N)nc4=O)O[C@@H]3COP(=O)(O)O[C@H]3[C@@H](O)[C@H](n4cnc5c(N)ncnc54)O[C@@H]3COP(=O)(O)O[C@H]3[C@@H](O)[C@H](n4cnc5c(N)ncnc54)O[C@@H]3COP(=O)(O)O[C@H]3[C@@H](O)[C@H](n4ccc(N)nc4=O)O[C@@H]3COP(=O)(O)O[C@H]3[C@@H](O)[C@H](n4ccc(N)nc4=O)O[C@@H]3COP(=O)(O)O[C@H]3[C@@H](O)[C@H](n4ccc(N)nc4=O)O[C@@H]3COP(=O)(O)O[C@H]3[C@@H](O)[C@H](n4cnc5c(N)ncnc54)O[C@@H]3CO)[C@@H](OP(=O)(O)OC[C@H]3O[C@@H](n4ccc(N)nc4=O)[C@H](O)[C@@H]3OP(=O)(O)OC[C@H]3O[C@@H](n4cnc5c(=O)[nH]c(N)nc54)[C@H](O)[C@@H]3OP(=O)(O)OC[C@H]3O[C@@H](n4cnc5c(=O)[nH]c(N)nc54)[C@H](O)[C@@H]3OP(=O)(O)OC[C@H]3O[C@@H](n4cnc(N)cc4=O)C[C@@H]3OP(=O)(O)OCCCNC(=O)CCc3c[nH]cn3)[C@H]2O)c(=O)[nH]c1=O`, the Activity with Hepatitis C virus [1] is 50%; in the data set with Hepatitis C virus [2], 50%; with Hepatitis C virus [3], “Dose-dependent effect”; in the data set on Hepatitis C virus [4], “Non-toxic”; in the data set on Hepatitis C virus [5] it was “Toxic”. Further, the outcome in the data set with Hepatitis C virus [6] and with Hepatitis C virus [8] was Active. Besides, the outcome with Hepatitis C virus [7] was inactive.
